Test results as given in ChEMBL document CHEMBL5674889, “Enhanced JunD/RSK3 signalling due to loss of BRD4/FOXD3/miR-548d-3p axis determines BET inhibition resistance” (2020).
Calls of active or inactive are those of the source. The rule behind the calls is not given here.

How the values were obtained:
MDA-MB-231 [1] = experiment: Antiproliferative activity in human FOXD3-knockdown MDA-MB-231 cells assessed as cell growth at 1 uM by CCK-8 assay; type: functional, cell-based
BT-474 = experiment: Antiproliferative activity in human FOXD3-overexpressing BT-474 cells assessed as cell growth at 1 uM by CCK-8 assay; type: functional, cell-based
BT-549 [2] = experiment: Antiproliferative activity in human BT-549 cells assessed as cell growth in the presence of osimertinib at 1 uM by CellTiter-Glo luminescent cell viability assay; type: functional, cell-based
Outline: (§1)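 BLBC cells seeded at 3000/well, adhered overnight, then exposed to JQ1 (1 μM) with or without an EGFR inhibitor (1 μM) for 48 h; control and RPS6KA2-shRNA clones tested. Viability by CellTiter-Glo luminescence, background-subtracted and normalized to DMSO-treated control; triplicates, mean ± SD, one-way ANOVA against JQ1 alone.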

MDA-MB-231 [3] = experiment: Effect on human MDA-MB-231 cells assessed as RSK3 protein expression at 1 uM for 24 hrs by Western blot analysis; type: functional, cell-based
Outline: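 Western blot for RSK3 in MDA-MB-231 and BT549 cells treated with DMSO or 1 μM for 0, 12 and 24 h. Antibody used at 1:1000.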

MDA-MB-231 [4] = experiment: Downregulation of miR-548d-3p expression in human MDA-MB-231 cells at 1 uM by real-time PCR analysis; type: functional, cell-based
MDA-MB-231 [5] = experiment: Effect on induction of RPS6KA2 transcription in human MDA-MB-231 cells assessed as JunD protein expression at 1 uM for 24 hrs by Western blot analysis; type: functional, cell-based
MDA-MB-231 [6] = experiment: Induction of apoptosis in human RPS6KA2-knockdown MDA-MB-231 cells at 1 uM by FACS assay; type: functional, cell-based
Outline: (§2)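 Stable clones (vector, RSK3-overexpressing or RPS6KA2-knockdown) treated ± JQ1 1 μM. Cells washed twice in PBS, resuspended at 1 × 10^6 cells/ml in binding buffer, stained with Annexin V-FITC and propidium iodide for 10 min at room temperature in the dark, then read by flow cytometry. Three independent experiments; one-way ANOVA.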

MDA-MB-231 [7] = experiment: Cytotoxicity in human RSK3-overexpressing MDA-MB-231 cells assessed as cell viability at 1 uM for 48 hrs by CellTiter-Glo luminescent cell viability assay; type: functional, cell-based
Outline: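 CellTiter-Glo viability: stable overexpressing or shRNA clones (puromycin 1.0 μg/ml selection) seeded 3000 cells/well, adhered overnight, then exposed to 1 μM for 48 h. Luminescence is background-subtracted and normalised to DMSO-treated control. Triplicates, mean ± SD, one-way ANOVA. MDA-MB-231 cells are kept in DMEM and BT549 in RPMI-1640, each with 10% FBS.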

BT-549 [8] = experiment: Antiproliferative activity in human JUND-overexpressing BT-549 cells assessed as cell viability at 1 uM by CellTiter-Glo luminescent cell viability assay; type: functional, cell-based
Outline: (§3)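 Stable JUND-knockdown (shRNA, puromycin 1.0 μg/ml selection) or JUND-overexpressing clones and vector controls, seeded 3000 cells/well and adhered overnight, then given DMSO or JQ1 (1 μM) for 48 h. Read-out CellTiter-Glo luminescence normalized to DMSO control; triplicates, mean ± SD, one-way ANOVA.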

MDA-MB-231 [9] = experiment: Antiproliferative activity in human JUND-overexpressing MDA-MB-231 cells assessed as tumor sphere formation at 1 uM by Tumor sphere assay; type: functional, cell-based
MDA-MB-231 [10] = experiment: Effect on human BRD4-knockdown MDA-MB-231 cells assessed as miR-548d-3p expression at 1 uM by real-time PCR analysis; type: functional, cell-based
HEK-293T = experiment: Effect on human HEK293T cells transfected with BRD4 assessed as decrease in luciferase activity at 1 uM for 6 hrs by Luciferase reporter assay; type: functional, cell-based
MDA-MB-231 [11] = experiment: Antiproliferative activity in human JUND-overexpressing MDA-MB-231 cells assessed as cell viability at 1 uM by CellTiter-Glo luminescent cell viability assay; type: functional, cell-based; outline: as §3
MDA-MB-231 [12] = experiment: Induction of apoptosis in human MDA-MB-231 cells expressing vector control assessed as late apoptotic cells at 1 uM by Annexin V-FITC flow cytometric analysis (reference value: 2.4%); type: functional; outline: as §2
MDA-MB-231 [13] = experiment: Antiproliferative activity in human MDA-MB-231 cells assessed as cell growth for 48 hrs in the presence of osimertinib at 1 uM by CCK-8 assay; type: functional, cell-based
Outline: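 Cells seeded 3000/well, adhered overnight, treated with JQ1 (1 μM) with or without osimertinib (1 μM) for 48 h; growth by CCK-8 kit, normalized to DMSO-treated control; triplicates, mean ± SD, one-way ANOVA.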

BT-549 [14] = experiment: Antiproliferative activity in human BT-549 cells assessed as cell growth in the presence of EAI045 at 1 uM by CellTiter-Glo luminescent cell viability assay; type: functional, cell-based; outline: as §1
MDA-MB-231 [15] = experiment: Effect of human RSK3-overexpressing MDA-MB-231 cells assessed as suppression of tumour sphere formation at 1 uM by Tumour sphere assay; type: functional, cell-based
MDA-MB-231 [16] = experiment: Antiproliferative activity in human JunD-overexpressing MDA-MB-231 cells assessed as cell growth in the presence of osimertinib at 1 uM by CCK-8 assay; type: functional, cell-based
Outline: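 Vector control, RSK3- or JunD-overexpressing cells seeded 3000/well, adhered overnight, then treated with JQ1 alone or combined with kinase inhibitors for 48 h; growth by CCK-8, normalized to DMSO control; triplicates, mean ± SD.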

BT-549 [17] = experiment: Antiproliferative activity in human FOXD3-knockdown BT-549 cells co-silenced with shRNA of JUND assessed as cell growth at 1 uM by CCK-8 assay; type: functional, cell-based
MDA-MB-231 [18] = experiment: Inhibition of FOXD3/-BRD4 protein-protein interaction in human MDA-MB-231 cells at 1 uM by Co-immunoprecipitation analysis; type: cell-based
Outline: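 Endogenous FOXD3 or BRD4 pulled down from MDA-MB-231 lysates with specific antibodies; partner detected by western blot.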

MDA-MB-231 [19] = experiment: Antiproliferative activity in human MDA-MB-231 cells assessed as cell growth in the presence of gefitinib at 1 uM by CellTiter-Glo luminescent cell viability assay; type: functional, cell-based; outline: as §1
MDA-MB-231 [20] = experiment: Antiproliferative activity in human RPS6KA2-knockdown MDA-MB-231 cells assessed as cell growth at 1 uM by CCK-8 assay; type: functional, cell-based
BT-549 [21] = experiment: Antiproliferative activity in human RPS6KA2-knockdown BT-549 cells assessed as cell growth at 1 uM by CCK-8 assay; type: functional, cell-based
MDA-MB-231 [22] = experiment: Induction of apoptosis in human MDA-MB-231 cells over expressing RSK3 assessed as viable cells at 1 uM by Annexin V-FITC flow cytometric analysis (reference value: 91.18%); type: functional; settings: read-out: Activity; outline: as §2
MDA-MB-231 [23] = experiment: Effect on human JUND-knockdown MDA-MB-231 cells assessed as reduction of RSK3 protein expression at 1 uM by Western blot analysis; type: functional, cell-based
Outline: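 RSK3 and JunD were probed by western blot in JUND-knockdown or JUND-overexpressing stable clones and their controls, all selected with puromycin 1.0 μg/ml. Antibodies used at 1:1000.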

BT-549 [24] = experiment: Induction of apoptosis in human BT-549 cells at 1 uM by FACS assay; type: functional, cell-based; outline: as §2
MDA-MB-231 [25] = experiment: Induction of apoptosis in human MDA-MB-231 cells over expressing RSK3 assessed as late apoptotic cells at 1 uM by Annexin V-FITC flow cytometric analysis (reference value: 1.45%); type: functional; outline: as §2

## Cc1sc2c(c1C)C(c1ccc(Cl)cc1)=N[C@@H](CC(=O)OC(C)(C)C)c1nnc(C)n1-2
MDA-MB-231 [1]
  Activity: Active
BT-474
  Activity: Active
BT-549 [2]
  Activity: Active
MDA-MB-231 [3]
  Activity: Active
MDA-MB-231 [4]
  Activity: Active
MDA-MB-231 [5]
  Activity: Active
MDA-MB-231 [6]
  Activity: Active
MDA-MB-231 [7]
  Activity: Active
BT-549 [8]
  Activity: Active
MDA-MB-231 [9]
  Activity: Active
MDA-MB-231 [10]
  Activity: Active
HEK-293T
  Activity: Active
MDA-MB-231 [11]
  Activity: Active
MDA-MB-231 [12]
  Activity: 5.48%
MDA-MB-231 [13]
  Activity: Active
BT-549 [14]
  Activity: Active
MDA-MB-231 [15]
  Activity: Active
MDA-MB-231 [16]
  Activity: Active
BT-549 [17]
  Activity: Active
MDA-MB-231 [18]
  inhibition: Active
MDA-MB-231 [19]
  Activity: Active
MDA-MB-231 [20]
  Activity: Active
BT-549 [21]
  Activity: Active
MDA-MB-231 [22]
  viability at 1 µM: 88.3%
MDA-MB-231 [23]
  Activity: Active
BT-549 [24]
  Activity: Active
MDA-MB-231 [25]
  Activity: 2.9%
